Source: ChEMBL document CHEMBL2169869, “Assay and inhibition of diacylglycerol lipase activity” (Bioorg Med Chem Lett, 2012)
Active and inactive are the calls of the source. No cut-off for these calls is given here.

How the values were obtained:
[1] = biological target: T1, Diacylglycerol lipase-alpha (Mus musculus) (UniProt Q6WQJ1); assay: Inhibition of mouse DAGLalpha expressed in HEK293T cell membrane using [14C]SAG substrate at 10000 nM by scintillation counting based radio-TLC assay; assay type: cell membranes; details: HEK-293T
T1 sequence (whole entry): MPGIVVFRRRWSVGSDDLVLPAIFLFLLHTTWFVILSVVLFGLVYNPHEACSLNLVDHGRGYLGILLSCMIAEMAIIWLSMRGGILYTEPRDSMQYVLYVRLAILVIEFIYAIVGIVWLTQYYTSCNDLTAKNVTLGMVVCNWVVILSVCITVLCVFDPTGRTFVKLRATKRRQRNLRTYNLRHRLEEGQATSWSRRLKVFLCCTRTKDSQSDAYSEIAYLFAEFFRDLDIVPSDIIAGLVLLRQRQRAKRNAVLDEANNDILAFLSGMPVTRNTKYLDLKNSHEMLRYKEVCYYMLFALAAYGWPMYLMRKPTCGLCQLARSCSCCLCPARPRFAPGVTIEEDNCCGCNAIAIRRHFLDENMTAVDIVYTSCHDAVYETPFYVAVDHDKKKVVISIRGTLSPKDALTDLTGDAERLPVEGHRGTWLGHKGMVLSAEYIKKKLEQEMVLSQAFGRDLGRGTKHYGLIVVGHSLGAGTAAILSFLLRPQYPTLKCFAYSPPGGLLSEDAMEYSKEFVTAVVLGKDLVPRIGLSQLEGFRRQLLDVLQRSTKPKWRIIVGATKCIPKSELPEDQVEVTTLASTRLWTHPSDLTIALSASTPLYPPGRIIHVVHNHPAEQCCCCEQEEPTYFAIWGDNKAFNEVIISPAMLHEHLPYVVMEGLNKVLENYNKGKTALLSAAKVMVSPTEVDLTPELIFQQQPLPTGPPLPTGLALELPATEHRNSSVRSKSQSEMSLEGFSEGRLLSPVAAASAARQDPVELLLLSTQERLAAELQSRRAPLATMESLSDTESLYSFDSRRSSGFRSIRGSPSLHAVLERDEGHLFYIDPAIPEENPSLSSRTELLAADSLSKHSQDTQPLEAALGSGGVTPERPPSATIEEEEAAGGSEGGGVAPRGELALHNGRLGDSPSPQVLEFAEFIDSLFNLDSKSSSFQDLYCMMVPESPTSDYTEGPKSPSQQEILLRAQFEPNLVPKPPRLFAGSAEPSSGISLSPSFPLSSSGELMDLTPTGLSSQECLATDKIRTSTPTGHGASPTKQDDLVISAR

Sus scrofa = species on record: Sus scrofa; assay: Inhibition of porcine pancreatic lipase type 2 at 10 uM by FRET assay
[2] = biological target: T1, Diacylglycerol lipase-alpha (Mus musculus); assay: Inhibition of mouse DAGLalpha expressed in HEK293T cell membrane using [14C]SAG substrate at 100 nM by scintillation counting based radio-TLC assay; assay type: cell membranes; details: HEK-293T
Procedure, shortened: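 mDAGLα radio-TLC using 8.8 μg membrane protein in 50 mM Tris pH 7.4 with 10 mM CaCl2. Inhibitor tested at 10 nM–10 μM, preincubated 15 min at 37 °C. [14C]SAG 20 μM final for 20 min at 37 °C. CHCl3/MeOH quench, silica TLC, phosphorimaging. Activity = labelled 2-AG+AA over total label. n=1–2.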

[3] = biological target: T2, Diacylglycerol lipase-alpha (Homo sapiens) (UniProt Q9Y4D2); assay: Inhibition of human DAGLalpha expressed in HEK293T cell membrane using [14C]SAG substrate at 10 uM in detergent free solution by […]; assay type: cell-based; details: HEK-293T
T2 sequence (whole entry): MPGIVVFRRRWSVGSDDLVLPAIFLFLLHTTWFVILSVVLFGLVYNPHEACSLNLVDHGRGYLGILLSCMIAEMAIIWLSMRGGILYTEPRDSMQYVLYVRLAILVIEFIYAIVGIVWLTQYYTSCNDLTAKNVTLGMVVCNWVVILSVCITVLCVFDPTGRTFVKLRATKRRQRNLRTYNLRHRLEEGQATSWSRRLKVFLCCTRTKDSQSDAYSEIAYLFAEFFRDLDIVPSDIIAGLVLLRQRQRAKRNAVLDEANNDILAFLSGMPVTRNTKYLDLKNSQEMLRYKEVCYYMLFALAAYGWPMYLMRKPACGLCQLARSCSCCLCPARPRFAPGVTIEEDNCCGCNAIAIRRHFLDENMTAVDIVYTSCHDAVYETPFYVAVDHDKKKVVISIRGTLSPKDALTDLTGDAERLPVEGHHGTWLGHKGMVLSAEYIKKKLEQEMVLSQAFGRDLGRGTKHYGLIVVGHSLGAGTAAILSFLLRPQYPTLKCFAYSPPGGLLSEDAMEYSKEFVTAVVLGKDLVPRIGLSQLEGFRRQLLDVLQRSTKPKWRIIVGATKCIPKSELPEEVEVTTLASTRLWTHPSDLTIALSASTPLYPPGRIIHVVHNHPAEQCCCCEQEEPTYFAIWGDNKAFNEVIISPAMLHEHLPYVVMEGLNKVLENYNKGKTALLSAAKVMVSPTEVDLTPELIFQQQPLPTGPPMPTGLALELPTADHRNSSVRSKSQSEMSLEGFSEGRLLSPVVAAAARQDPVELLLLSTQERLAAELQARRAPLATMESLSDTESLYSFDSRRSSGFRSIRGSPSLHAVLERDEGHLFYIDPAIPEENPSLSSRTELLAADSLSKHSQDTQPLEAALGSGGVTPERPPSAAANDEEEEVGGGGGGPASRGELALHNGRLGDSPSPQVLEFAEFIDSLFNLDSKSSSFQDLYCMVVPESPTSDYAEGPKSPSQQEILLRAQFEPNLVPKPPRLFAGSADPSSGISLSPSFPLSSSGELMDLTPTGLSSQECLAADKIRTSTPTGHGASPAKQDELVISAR

[4] = biological target: T1, Diacylglycerol lipase-alpha (Mus musculus); assay: Inhibition of mouse DAGLalpha expressed in HEK293T cell membrane using [14C]SAG substrate at 10 nM by scintillation counting based radio-TLC assay; assay type: cell membranes; details: HEK-293T
[5] = biological target: T2, Diacylglycerol lipase-alpha (Homo sapiens); assay: Inhibition of human DAGLalpha expressed in HEK293T cell membrane using [14C]SAG substrate at 10 uM in presence of 0.05% Triton X-100 by scintillation counting based radio-TLC assay; assay type: cell membranes; details: HEK-293T
Procedure, shortened: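 Sonicated HEK293T protein (100 μg) in 50 mM Tris pH 7.4 with 10 mM CaCl2. Inhibitor in DMSO (10% DMSO standard) preincubated 15 min at 37 °C. [14C]SAG was added to 20 μM final for 20 min at 37 °C, with Triton X-100 where the line states it. Quenched with 2:1 CHCl3/MeOH. Silica TLC in CHCl3/MeOH/NH4OH 86:14:0.75, then 12 h phosphorimaging. Activity = (2-AG+AA)/(2-AG+AA+SAG). Background-subtracted; n=1–2.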

CCCCCCCCCCC[C@@H](C[C@@H]1OC(=O)[C@H]1CCCCCC)OC(=O)[C@@H](NC=O)[C@H](C)CC
inhibition [1]: 100%
inhibition (Sus scrofa): 98%
inhibition [2]: 61%
inhibition [3]: 92%
inhibition [4]: 60%
inhibition [5]: 95%

CCCCCCCCCCC[C@@H](C[C@@H]1OC(=O)[C@H]1CCCCCC)OC(=O)[C@H](NC=O)[C@H](C)CC
inhibition [1]: 85%
inhibition (Sus scrofa): 99%
inhibition [2]: 29%
inhibition [3]: 90%
inhibition [4]: 33%
inhibition [5]: 78%

CCCCCCCCCCC[C@@H](C[C@@H]1OC(=O)[C@H]1CCCCCC)OC(=O)[C@H](CC(C)C)NC=O [ORLISTAT]
inhibition (Sus scrofa): 98%
inhibition [2]: 72%
inhibition [4]: 55%
inhibition [5]: 100%

CCCCCCCCCCC[C@@H](C[C@@H]1OC(=O)[C@H]1CCCCCC)OC(=O)[C@H](NC=O)[C@@H](C)CC
inhibition [1]: 90%
inhibition (Sus scrofa): 95%
inhibition [2]: 51%
inhibition [3]: 90%
inhibition [4]: 19%
inhibition [5]: 86%

CCCCCCCCCCC[C@@H](C[C@@H]1OC(=O)[C@H]1CCCCCC)OC(=O)[C@@H](NC=O)[C@@H](C)CC
inhibition [1]: 96%
inhibition (Sus scrofa): 99%
inhibition [2]: 80%
inhibition [3]: 92%
inhibition [4]: 69%
inhibition [5]: 98%

O=C(Oc1ccc([N+](=O)[O-])cc1)N1CCC(C(O)(c2ccc3c(c2)OCO3)c2ccc3c(c2)OCO3)CC1
inhibition [1]: 3%
inhibition (Sus scrofa): 36%
inhibition [3]: 59%
inhibition [4]: inactive

CCCCCCCCCCC[C@@H](C[C@@H]1OC(=O)[C@H]1CCCCCC)OC(=O)[C@H](CC)NC=O
inhibition [1]: 100%
inhibition (Sus scrofa): 97%
inhibition [2]: 68%
inhibition [3]: 93%
inhibition [4]: 50%
inhibition [5]: 99%
